This assay has as its target T1, 5-hydroxytryptamine receptor 1A (Rattus norvegicus, UniProt P19327).
T1 sequence (P19327 whole entry): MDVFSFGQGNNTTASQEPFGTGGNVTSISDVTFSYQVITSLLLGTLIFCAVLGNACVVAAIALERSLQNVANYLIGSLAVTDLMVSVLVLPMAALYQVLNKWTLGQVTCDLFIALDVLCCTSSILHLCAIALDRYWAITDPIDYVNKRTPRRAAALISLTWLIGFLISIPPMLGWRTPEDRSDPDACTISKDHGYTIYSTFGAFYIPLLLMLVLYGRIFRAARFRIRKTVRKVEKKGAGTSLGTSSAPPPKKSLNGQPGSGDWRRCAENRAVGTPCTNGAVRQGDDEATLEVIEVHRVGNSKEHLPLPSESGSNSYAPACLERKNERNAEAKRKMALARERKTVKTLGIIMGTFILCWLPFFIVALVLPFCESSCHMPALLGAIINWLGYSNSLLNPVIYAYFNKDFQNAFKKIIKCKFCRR
Kind of assay: In vitro binding affinity towards 5-hydroxytryptamine 1A receptor was determined using radioligand [3H]-8-OH-DPAT. In a few lines: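 Rat (male Sprague-Dawley) cerebral cortex membranes, about 1 mg protein, incubated 15 min at 37 °C with 0.6 nM [3H]8-OH-DPAT plus competitor in 50 mM Tris-HCl with 10 nM clonidine and 30 nM prazosin, pH 7.4. Nonspecific binding with 10 µM 5-HT. Triplicates; GF/B filtration, scintillation counting; IC50 curve fit, Ki by Cheng-Prusoff; 2-4 experiments.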

In general, Ki refers to a measure of affinity in units of concentration, obtained from inhibition or displacement. High values mean a looser hold on the target, low ones a stronger hold on the target. With `N#Cc1ccccc1N1CCN(CCCn2c(O)c3n(c2=O)CCCC3)CC1`, the affinity corresponds to a Ki of 33 nM.
`CC(C)C(=O)Nc1cccc(N2CCN(CCCn3c(O)c4n(c3=O)CCCC4)CC2)c1`: the Ki is more than 1000 nM.
In turn, `Nc1cccc(N2CCN(CCCn3c(O)c4n(c3=O)CCC4)CC2)c1` registered a Ki of more than 1000 nM.
Next, `O=c1n(CCCN2CCN(c3cccc(Br)c3)CC2)c(O)c2n1CCC2`: 33 nM; `CCCNC(=O)c1ccccc1N1CCN(CCCn2c(O)c3n(c2=O)CCC3)CC1`: more than 1000 nM.
